ChEMBL document CHEMBL1123504, “2,3-Dialkyl(dimethylamino)indoles: interaction with 5HT1, 5HT2, and rat stomach fundal serotonin receptors” (J Med Chem, 1986)

Key:
[1] = target: T1, Serotonin 1 (5-HT1) receptor (Rattus norvegicus, UniProt P28564+P30940+P19327+P28565); assay: Binding affinity towards 5-hydroxytryptamine 1 receptor in brain cortical membranes of rat; type: cell membranes
Procedure, shortened: (§1)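 Rat 5HT1 site: cortical membranes from 150-200-g male Wistar rats, preincubated in buffer to remove endogenous 5HT; […] per sample in 1 mL Tris buffer. [3H]-5HT at 2.3-2.6 nM; nonspecific binding with 10^-5 M 5HT. IC50 = 50% inhibition of specific binding, from 10 concentrations spanning 10^-9 to 10^-4 M.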

[2] = target: Serotonin 2 (5-HT2) receptor (Rattus norvegicus, UniProt P30994+P08909+P14842); assay: Binding affinity towards 5-hydroxytryptamine 2 receptor in rat brain cortical membranes; type: cell membranes
Procedure, shortened: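 5HT2 site, [3H]spiperone binding to cortical membranes of 150-200-g male Wistar rats, preincubated to deplete endogenous 5HT; […] per 1 mL Tris buffer. Nonspecific binding defined with 10^-6 M lysergic acid diethylamide. IC50 taken as 50% inhibition of specific binding, 10 concentrations from 10^-9 to 10^-4 M.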

[3] = species: Rattus norvegicus; assay: Tested for noncumulative contractile concentration -response curves for serotonin in the rat fundus.; type: functional
Procedure, shortened: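 Isolated rat stomach fundus strips, four per fundus, in 10 mL modified Krebs. Noncumulative serotonin curves, about 2 min contact per concentration, washout every 15-20 min, maximal contraction read. Antagonist or buffer for 1 h, then curve repeated; one antagonist concentration per tissue. KB = [B]/(dose ratio - 1) from ED50 shift, reported as -log KB.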

[4] = target: T1, Serotonin 1 (5-HT1) receptor; assay: Tested for its binding affinity towards 5-hydroxytryptamine 1 receptor in rat; procedure, shortened: as §1
[5] = species: Rattus norvegicus; assay: Tested for cumulative contractile concentration -response curves for serotonin in the rat jugular vein.
[6] = species: Rattus norvegicus; assay: Tested for cumulative contractile concentration -response curves for serotonin in the rat jugular vein

Row | Compound | IC50 [1] [nM] | IC50 [2] [nM] | -Log KB [3] | IC50 [4] [nM] | -Log KB [5] | -Log KB [6]
1 | CCc1c(C)[nH]c2ccc(N(C)C)c(Cl)c12 | > 1000 | > 1000 | 6.86 |  |  | 
2 | CCc1c(C)n(C(=O)c2ccc(F)cc2)c2ccc(N(C)C)cc12 |  | > 1000 | <5 | > 1000 |  | 
3 | CCc1c(C)[nH]c2ccc(N(C)C)cc12 | > 1000 | > 1000 | 7.3 |  | 4.93 | 
4 | CCCn1c(C)c(CC)c2cc(N(C)C)ccc21 | > 1000 | > 1000 | 6.57 |  |  | 
5 | CCc1c(C)n(C)c2c(N(C)C)cccc12 | > 1000 | > 1000 | <5.5 |  |  | 
6 | CCc1c(C)c2cc(N(C)C)ccc2n1C | > 1000 | > 1000 | 6.69 |  |  | 6.48
7 | CCc1c(C)n(C(C)C)c2ccc(N(C)C)cc12 | > 1000 | > 1000 | 7 |  |  | 7.28
8 | CCc1c(C)n(C)c2ccc(N(C)C)cc12 | > 1000 | > 1000 | 7.32 |  | 6.51 | 
9 | Cc1c(C)n(C)c2ccc(N(C)C)cc12 | > 1000 | > 1000 | 6.71 |  |  | 
10 | CCc1c(C)n(CC)c2ccc(N(C)C)cc12 | > 1000 | > 1000 | 7.01 |  | 6.45 | 
11 | CCc1c(C)n(C)c2ccc(NC(=O)Nc3cccc(C(F)(F)F)c3)cc12 | > 1000 | > 1000 | 7.16 |  | 5.18 | 
